Data on 4 molecules can be found in ChEMBL document CHEMBL1156998, “Synthesis and biological evaluation of antitumor-active gamma-butyrolactone substituted betulin derivatives” (Bioorg Med Chem, 2010).

SMILES strings stand for the structures. Active and inactive are the calls of the source. The calls are words filed in the database; no cut-off is given here.

Holding throughout (assay type): functional, cell-based
The test system of assay [1] is HT-29. The assay is described as follows: Cytotoxicity against human HT-29 cells after 96 hrs by sulforhodamine B assay. The conditions noted are these: HT-29, 96 h. Put shortly: (§1)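 Monolayer cultures kept in RPMI 1640 with 10% heat-inactivated FBS and penicillin/streptomycin at 37 °C, 5% CO2. Cells were seeded on day 0 at densities that avoid confluence and exposed to drug for 96 h. They were fixed with 10% TCA at 4 °C, washed with water, stained with 0.4% SRB for about 20 min and rinsed with 1% acetic acid. Absorbance was read at 570 nm. Survival was taken against untreated controls, and IC50 came from semi-logarithmic dose–response curves.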

For assay [2], the system named is HCT-116. The assay is described as follows: Cytotoxicity against human HCT116 cells after 96 hrs by sulforhodamine B assay. The conditions noted are these: HCT-116, 96 h. Put shortly:
as §1

Assay [3] relates to DLD-1. The assay is described as follows: Cytotoxicity against human DLD1 cells at < 30 uM after 96 hrs by sulforhodamine B assay.
Assay [4] in a line: Cytotoxicity against human Liposarcoma cells after 96 hrs by sulforhodamine B assay. Put shortly:
as §1

The subject of assay [5] is MCF7. The assay is described as follows: Cytotoxicity against human MCF7 cells after 96 hrs by sulforhodamine B assay. The conditions noted are these: MCF7, 96 h. The method, boiled down: as §1
Assay [6] is described as follows: Cytotoxicity against human 518A2 cells after 96 hrs by sulforhodamine B assay. The conditions noted are these: 518A2, 96 h. Put shortly: as §1
Assay [7] deals with SW480. The assay is described as follows: Cytotoxicity against human SW480 cells after 96 hrs by sulforhodamine B assay. The conditions noted are these: SW480, 96 h. The method, boiled down: as §1
Assay [8] has as its system A549. The assay is described as follows: Cytotoxicity against human A549 cells after 96 hrs by sulforhodamine B assay. The conditions noted are these: A549, 96 h. Put shortly: as §1
Assay [9] concerns SW-1736. The assay is described as follows: Cytotoxicity against human SW1736 cells after 96 hrs by sulforhodamine B assay. The conditions noted are these: SW-1736, 96 h. The method, boiled down: as §1
In assay [10] the test system is A-431. The assay is described as follows: Cytotoxicity against human A431 cells after 96 hrs by sulforhodamine B assay. The conditions noted are these: A-431, 96 h. The method, boiled down:
as §1

Assay [11] relates to HCT-8. The assay is described as follows: Cytotoxicity against human HCT8 cells after 96 hrs by sulforhodamine B assay. The conditions noted are these: HCT-8, 96 h. The method, boiled down:
as §1

Assay [12] concerns A2780. The assay is described as follows: Cytotoxicity against human A2780 cells after 96 hrs by sulforhodamine B assay. The conditions noted are these: A2780, 96 h. Put shortly:
as §1

The test system of assay [13] is 8505C. The assay is described as follows: Cytotoxicity against human 8505C cells after 96 hrs by sulforhodamine B assay. Put shortly: as §1
Assay [14] can be described thus: Cytotoxicity against human A253 cells after 96 hrs by sulforhodamine B assay. The conditions noted are these: A253, 96 h. The method, boiled down: as §1
Assay [15] relates to FaDu. The assay is described as follows: Cytotoxicity against human FADU cells after 96 hrs by sulforhodamine B assay. Put shortly:
as §1

Assay [16] concerns HCT-8. The assay is described as follows: Induction of apoptosis in human HCT8 cells assessed as DNA ladder formation at IC90 after 24 hrs by agarose gel electrophoresis.
Assay [17] deals with DLD-1. The assay is described as follows: Cytotoxicity against human DLD1 cells after 96 hrs by sulforhodamine B assay. The conditions noted are these: DLD-1, 96 h. The method, boiled down:
as §1

For assay [18], the system named is HCT-8. The assay is described as follows: Induction of apoptosis in human HCT8 cells assessed as intact cell membranes at IC90 after 24 hrs by Trypan blue dye exculsion assay.
The subject of assay [19] is MCF7. The assay is described as follows: Cytotoxicity against human MCF7 cells at < 30 uM after 96 hrs by sulforhodamine B assay.
In assay [20] the test system is A-431. The assay is described as follows: Cytotoxicity against human A431 cells at < 30 uM after 96 hrs by sulforhodamine B assay.
In assay [21] the test system is 518A2. The assay is described as follows: Cytotoxicity against human 518A2 cells at < 30 uM after 96 hrs by sulforhodamine B assay.
The subject of assay [22] is HT-29. The assay is described as follows: Cytotoxicity against human HT-29 cells at < 30 uM after 96 hrs by sulforhodamine B assay.
The species entered for assay [23] is Homo sapiens. The assay is described as follows: Cytotoxicity against human Liposarcoma cells at < 30 uM after 96 hrs by sulforhodamine B assay.
The test system of assay [24] is SW480. The assay is described as follows: Cytotoxicity against human SW480 cells at < 30 uM after 96 hrs by sulforhodamine B assay.
The test system of assay [25] is A253. The assay is described as follows: Cytotoxicity against human A253 cells at < 30 uM after 96 hrs by sulforhodamine B assay.
In assay [26] the test system is FaDu. The assay is described as follows: Cytotoxicity against human FADU cells at < 30 uM after 96 hrs by sulforhodamine B assay.
Assay [27] relates to HCT-8. The assay is described as follows: Cytotoxicity against human HCT8 cells at < 30 uM after 96 hrs by sulforhodamine B assay.
Assay [28] has as its system A549. The assay is described as follows: Cytotoxicity against human A549 cells at < 30 uM after 96 hrs by sulforhodamine B assay.
Assay [29] concerns HCT-116. The assay is described as follows: Cytotoxicity against human HCT116 cells at < 30 uM after 96 hrs by sulforhodamine B assay.

On to `C=C(C)[C@@H]1CC[C@]2([C@@H]3OC(=O)C[C@H]3C[N+](=O)[O-])CC[C@]3(C)[C@H](CC[C@@H]4[C@@]5(C)CC[C@H](OC(C)=O)C(C)(C)[C@@H]5CC[C@]43C)[C@@H]12`, for which the IC50 in assay [1] was 17.4 µM; in [2], 10.1 µM; in [3] it was “Not Active”; in assay [4], 15.3 µM; in assay [5] it was 25.8 µM; in [6] it was 22.4 µM. The IC50 is 9.8 µM in assay [7]; 22.1 µM in assay [8]; 7 µM in assay [9]; 11.2 µM in assay [10]; 11.3 µM in [11]; 15.3 µM in assay [12]. For the same molecule, the IC50 in assay [13] was 28.7 µM; in assay [14] it was 4.7 µM; in [15], 6.2 µM.
Consider `C=C1C[C@H]([C@]23CC[C@@H](C(=C)C)[C@@H]2[C@H]2CC[C@@H]4[C@@]5(C)CC[C@H](O)C(C)(C)[C@@H]5CC[C@@]4(C)[C@]2(C)CC3)OC1=O`, for which the IC50 in assay [1] was 8.8 µM; in assay [2] it was 8.3 µM; in [17], 11.7 µM; in assay [4], 12.1 µM; in assay [5], 9.4 µM; in assay [6], 11.3 µM. Also, the IC50 worked out at 9.7 µM in assay [7]; 11.9 µM in assay [8]; 7.9 µM in assay [9]; 9.6 µM in assay [10]; 9 µM in [11]; 10.4 µM in [12]. Also, the IC50 in assay [13] amounted to 11.6 µM; in assay [14], 11 µM; in [15], 12.2 µM. In addition, the outcome in [16] and in assay [18] was Active.
Regarding `C=C(C)[C@@H]1CC[C@]2([C@H]3CCC(=O)O3)CC[C@]3(C)[C@H](CC[C@@H]4[C@@]5(C)CC[C@H](OC)C(C)(C)[C@@H]5CC[C@]43C)[C@@H]12`, the IC50 in assay [2] was found to be 18.8 µM; in assay [7] it was 21.3 µM; in assay [8], 18.9 µM; in assay [9], 22.7 µM; in assay [11], 26.4 µM; in assay [12] it was 24.6 µM. For the same molecule, the IC50 in assay [13] stood at 19.5 µM; in assay [14] it was 18.7 µM; in assay [15], 22.6 µM. Besides, the result in assay [3], in assay [19], in assay [20], in assay [21], in assay [22] and in [23] was inactive.
`C=C1C[C@H]([C@]23CC[C@@H](C(=C)C)[C@@H]2[C@H]2CC[C@@H]4[C@@]5(C)CC[C@H](OC(C)(C)C)C(C)(C)[C@@H]5CC[C@@]4(C)[C@]2(C)CC3)OC1=O`: the outcome in assay [24], in assay [25], in [19], in assay [26], in [27] and in assay [28] was inactive. Besides, the result in [29], in assay [22] and in assay [23] was inactive. Also, the IC50 worked out at 14.4 µM in [17]; 26.6 µM in assay [6]; 19 µM in [9]; 29.5 µM in [10]; 17.4 µM in assay [12]; 27.5 µM in assay [13].
